Experiments:
[1] = system: Human immunodeficiency virus 1; assay: Inhibitory activity against HIV-1 mutant strain 181C; type: functional, organism-based
In short: (§1)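 Mutant HIV-1 made by recombining mutant PR-RT sequence into a PR-RT-deleted HXB2 proviral clone. Serial compound concentrations plated, then virus (200 CCID50/well) and MT4 cells (30 000 cells/well; RPMI 1640, 10% FCS) added; 5 days at 37 °C, 5% CO2; viability read by MTT. EC50 = concentration giving 50% infection versus drug-free control; mock-infected cultures run in parallel for toxicity.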

[2] = system: Human immunodeficiency virus 1; assay: Inhibitory activity against HIV-1 mutant strain 103N; type: functional, organism-based; in short: as §1
[3] = system: Human immunodeficiency virus 1; assay: Inhibitory activity against HIV-1 mutant strain 138K; type: functional, organism-based; in short: as §1
[4] = system: Human immunodeficiency virus 1; assay: Inhibitory activity against HIV-1 mutant strain 101E; type: functional, organism-based; in short: as §1
[5] = system: Human immunodeficiency virus 1; assay: Inhibitory activity against HIV-1 mutant strain 100I; type: functional, organism-based; in short: as §1
[6] = system: Human immunodeficiency virus 1; assay: Selectivity index of cytotoxic activity (CC50) to inhibitory activity (IC50) relative to LAI cell line; type: functional
In short: (§2)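 MT4 human T-lymphoblastoid cells were grown in RPMI 1640 with 10% fetal calf serum and antibiotics at 37 °C and 5% CO2. A compound concentration series was combined with HIV-1 LAI at 200 CCID50/well and 30 000 cells/well. Mock-infected cultures with the same concentrations were run in parallel to measure cytotoxicity. After 5 days, cell viability was read by MTT colorimetry. EC50 is the concentration giving 50% infection versus the drug-free control.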

[7] = system: Human immunodeficiency virus 1; assay: Inhibitory activity against HIV-1 double mutants strain 227L and 106A; type: functional, organism-based; in short: as §1
[8] = system: Human immunodeficiency virus 1; assay: Inhibitory activity against HIV-1 mutant strain 190S; type: functional, organism-based; in short: as §1
[9] = system: Human immunodeficiency virus 1; assay: Inhibitory activity against HIV-1 mutant strain 227C; type: functional, organism-based; in short: as §1
[10] = system: Human immunodeficiency virus 1; assay: Inhibitory activity against HIV-1 double mutants strain 103N and 181C; type: functional, organism-based; in short: as §1
[11] = system: Human immunodeficiency virus 1; assay: Inhibitory activity against HIV-1 mutant strain 179E; type: functional, organism-based; in short: as §1
[12] = system: Human immunodeficiency virus 1; assay: Inhibitory activity against wild type HIV-1 LAI cell line; type: functional, organism-based; conditions: Human immunodeficiency virus 1, LAI; in short: as §2
[13] = system: Human immunodeficiency virus 1; assay: Inhibitory activity against HIV-1 mutant strain 188L; type: functional, organism-based; in short: as §1
[14] = system: Human immunodeficiency virus 1; assay: Inhibitory activity against HIV-1 mutant strain 190A; type: functional, organism-based; in short: as §1
[15] = system: Human immunodeficiency virus 1; assay: Inhibitory activity against HIV-1 double mutants strain 101E and 103N; type: functional, organism-based; in short: as §1
[16] = system: Human immunodeficiency virus 1; assay: Inhibitory activity against HIV-1 double mutants strain 100I and 103N; type: functional, organism-based; in short: as §1
[17] = system: Human immunodeficiency virus 1; assay: Inhibitory activity against HIV-1 mutant strain 106A; type: functional, organism-based; in short: as §1

Structure (SMILES)	IC50 [1]	IC50 [2]	IC50 [3]	IC50 [4]	IC50 [5]	Selectivity index [6]	IC50 [7]	IC50 [8]	IC50 [9]	IC50 [10]	IC50 [11]	IC50 [12]	IC50 [13]	IC50 [14]	IC50 [15]	IC50 [16]	IC50 [17]
CCc1c(C)nc(O)c(N(C)C)c1C(=O)c1cccc(C#N)c1	40 nM	6 nM	4 nM	7 nM	10 nM	6310	50 nM	2 nM	220 nM	110 nM	4 nM	2 nM	390 nM	5 nM	20 nM	30 nM	–
CCc1c(C)[nH]c(=O)c(N(C)C)c1Cc1cc(C)cc(C)c1	100 nM	30 nM	–	10 nM	50 nM	12600	–	–	–	790 nM	–	8 nM	250 nM	60 nM	–	–	40 nM
CCc1c(C)nc(O)c(N(C)C)c1C(=O)c1cccc(Br)c1	150 nM	20 nM	5 nM	10 nM	20 nM	12600	100 nM	3 nM	260 nM	970 nM	5 nM	2 nM	790 nM	7 nM	70 nM	70 nM	–
CCc1c(C)nc(O)c(N(C)C)c1Cc1cccc(Cl)c1	80 nM	40 nM	–	–	–	20000	–	–	–	–	–	5 nM	1580 nM	–	–	–	–
CCc1c(C)[nH]c(=O)c(N(C)C)c1C(=O)c1cc(C)cc(C)c1	60 nM	10 nM	5 nM	8 nM	6 nM	2510	390 nM	4 nM	630 nM	150 nM	2 nM	4 nM	150 nM	10 nM	10 nM	40 nM	6 nM
CCc1c(C)nc(O)c(N(C)C)c1Cc1ccccc1Br	130 nM	250 nM	–	–	–	15900	–	–	–	–	–	6 nM	1990 nM	–	–	–	–
CCc1c(C)nc(O)c(N(C)C)c1C(=O)c1cccc(/C=C/c2cnccn2)c1	70 nM	50 nM	–	–	–	3960	–	–	–	–	–	20 nM	200 nM	–	–	–	–
CCc1c(C)nc(O)c(N(C)C)c1C(=O)c1cccc(/C=C/c2cccnc2)c1	60 nM	20 nM	–	–	–	3160	–	–	–	–	–	3 nM	150 nM	–	–	–	–
CCc1c(C)nc(O)c(N(C)C)c1Cc1cccnc1	1000 nM	390 nM	–	–	–	6310	–	–	–	–	–	10 nM	3980 nM	–	–	–	–
C/C=C/c1cccc(C(=O)c2c(CC)c(C)nc(O)c2N(C)C)c1	390 nM	150 nM	–	–	–	10000	–	–	–	–	–	5 nM	390 nM	–	–	–	–
CCOC(=O)/C=C/c1cccc(C(=O)c2c(CC)c(C)nc(O)c2N(C)C)c1	150 nM	10 nM	–	–	–	3160	–	–	–	–	–	3 nM	150 nM	–	–	–	–
Cc1ccnc2c1NC(=O)c1cccnc1N2C1CC1 [NEVIRAPINE]	10000 nM	–	50 nM	310 nM	310 nM	–	20 nM	40 nM	130 nM	40 nM	190 nM	30 nM	100000 nM	–	500 nM	–	–
CCc1c(C)nc(O)c(N(C)C)c1C(=O)c1ccc(C)o1	1580 nM	250 nM	–	–	–	10000	–	–	–	–	–	10 nM	50100 nM	–	–	–	–
CCc1c(C)nc(O)c(N(C)C)c1Cc1cccc(Br)c1	6 nM	100 nM	–	–	–	25100	–	–	–	–	–	4 nM	2510 nM	–	–	–	–
CCc1c(C)nc(O)c(N(C)C)c1C(=O)c1cccc(-c2cccnc2)c1	10000 nM	50 nM	–	–	–	126	–	–	–	–	–	6 nM	10000 nM	–	–	–	–
CCc1c(C)nc(O)c(N(C)C)c1Cc1cccc(F)c1	160 nM	60 nM	–	–	–	39800	–	–	–	–	–	2 nM	1580 nM	–	–	–	–
CCc1c(C)nc(O)c(N(C)C)c1C(=O)c1cccc(/C(C)=C/C#N)c1	60 nM	3 nM	4 nM	8 nM	10 nM	63100	1250 nM	10 nM	1250 nM	200 nM	2 nM	1 nM	390 nM	6 nM	20 nM	40 nM	3 nM
CCc1c(C)nc(O)c(N(C)C)c1C(=O)c1cccc(/C=C\C#N)c1	10 nM	3 nM	–	–	–	25100	–	–	–	–	–	4 nM	40 nM	–	–	–	–

— ChEMBL document CHEMBL1138799, “4-benzyl- and 4-benzoyl-3-dimethylaminopyridin-2(1H)-ones, a new family of potent anti-HIV agents: optimization and in vitro evaluation against clinically important HIV mutant strains” (J Med Chem, 2004)
